Data: ChEMBL document CHEMBL5724801, “EUbOPEN Chemogenomics Library - Multiplex” (2024)
Where “and” joins values, the source holds several entries; their conditions need not be identical. Equal values may be shown once.

Test system: Fibroblast
Assay: Multiplex assay against human fibroblast
Assay type: toxicity, cell-based
Summary of the method: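 At seeding, live cells were stained with Hoechst33342, BioTracker Green Microtubule Cytoskeleton Dye, MitoTracker Red and Annexin V Alexa Fluor 680. After compound addition they were imaged on a CQ1 microscope at 37°C and 5% CO2, and CellPathfinder machine-learning gating sorted them into Hoechst high-intensity objects or normal cells, with normal cells further split into healthy, pyknosed or fragmented nuclei and pyknosed cells into mitotic or apoptotic. Tubulin, mitochondrial-mass and membrane-permeability phenotypes are given as per cents of cells with healthy nuclei.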

[1] = 12 h, 1 µM, compound concentration 1 uM
[2] = 12 h, 10 µM, compound concentration 10 uM
[3] = 24 h, 1 µM, compound concentration 1 uM
[4] = 24 h, 10 µM, compound concentration 10 uM
[5] = 48 h, 1 µM, compound concentration 1 uM
[6] = 48 h, 10 µM, compound concentration 10 uM

COc1cc(OC2CCN(C(C)=O)CC2)ccc1C(=O)N1CCC(N2C(=O)OCc3ccccc32)CC1
Population Apoptotic (%) [1]: 41% and 40% | Population Fragmented Nuclei (%) [1]: 12% and 29% | Population Healthy Nuclei (%) [1]: 64% and 52% | Population Hoechst High Intensity Objects (%) [1]: 5% and 3% | Population Membrane Permeable-Phenotype (%) [1]: 2% and 0% | Population Mitochondria Different-Phenotype (%) [1]: 5% and 3% | Population Mitotic Cells (%) [1]: 58% and 59% | Population Normal (%) [1]: 94% and 96% | Population Pyknosed Nuclei (%) [1]: 22% and 17% | Population Tubulin-Different-Phenotype (%) [1]: 32% and 34% | Total Cell Count [1]: 157 and 159 | Population Apoptotic (%) [2]: 52% and 37% | Population Healthy Nuclei (%) [2]: 73% and 40% | Population Hoechst High Intensity Objects (%) [2]: 3% and 6% | Population Membrane Permeable-Phenotype (%) [2]: 0% and 2% | Population Mitochondria Different-Phenotype (%) [2]: 6% and 10% | Population Mitotic Cells (%) [2]: 48% and 62% | Population Normal (%) [2]: 96% and 93% | Population Pyknosed Nuclei (%) [2]: 16% and 28% | Population Tubulin-Different-Phenotype (%) [2]: 54% and 56% | Total Cell Count [2]: 161 and 134 | Population Apoptotic (%) [3]: 63% and 48% | Population Fragmented Nuclei (%) [3]: 19% and 28% | Population Healthy Nuclei (%) [3]: 63% and 51% | Population Hoechst High Intensity Objects (%) [3]: 1% | Population Membrane Permeable-Phenotype (%) [3]: 0% and 5% | Population Mitochondria Different-Phenotype (%) [3]: 4% and 3% | Population Mitotic Cells (%) [3]: 36% and 51% | Population Normal (%) [3]: 98% | Population Pyknosed Nuclei (%) [3]: 17% and 19% | Population Tubulin-Different-Phenotype (%) [3]: 32% and 31% | Total Cell Count [3]: 170 and 155 | Population Apoptotic (%) [4]: 36% and 43% | Population Fragmented Nuclei (%) [4]: 13% and 34% | Population Healthy Nuclei (%) [4]: 74% and 48% | Population Hoechst High Intensity Objects (%) [4]: 7% | Population Membrane Permeable-Phenotype (%) [4]: 1% and 3% | Population Mitochondria Different-Phenotype (%) [4]: 7% and 10% | Population Mitotic Cells (%) [4]: 63% and 56% | Population Normal (%) [4]: 92% | Population Pyknosed Nuclei (%) [4]: 11% and 17% | Population Tubulin-Different-Phenotype (%) [4]: 39% and 70% | Total Cell Count [4]: 172 and 145 | Population Apoptotic (%) [5]: 40% and 58% | Population Fragmented Nuclei (%) [5]: 14% and 32% | Population Healthy Nuclei (%) [5]: 70% and 52% | Population Hoechst High Intensity Objects (%) [5]: 7% and 3% | Population Membrane Permeable-Phenotype (%) [5]: 0% and 4% | Population Mitochondria Different-Phenotype (%) [5]: 5% and 4% | Population Mitotic Cells (%) [5]: 59% and 41% | Population Normal (%) [5]: 92% and 96% | Population Pyknosed Nuclei (%) [5]: 14% and 15% | Population Tubulin-Different-Phenotype (%) [5]: 35% and 43% | Total Cell Count [5]: 160 and 163 | Population Apoptotic (%) [6]: 57% and 56% | Population Healthy Nuclei (%) [6]: 79% and 51% | Population Hoechst High Intensity Objects (%) [6]: 5% and 3% | Population Membrane Permeable-Phenotype (%) [6]: 0% and 3% | Population Mitochondria Different-Phenotype (%) [6]: 13% and 10% | Population Mitotic Cells (%) [6]: 42% and 43% | Population Normal (%) [6]: 94% and 96% | Population Pyknosed Nuclei (%) [6]: 9% and 12% | Population Tubulin-Different-Phenotype (%) [6]: 51% and 69% | Total Cell Count [6]: 155 and 134
